# Test results: ChEMBL document CHEMBL4346654 (Eur J Med Chem, 2019)
# Key:
# Type in all cases: functional
# Streptococcus pneumoniae [1] = assay: Bactericidal activity against Streptococcus pneumoniae 07P390 expressing constitutive ermB gene pretreated followed by subculture in absence of compound measured after 24 hrs
# Procedure, shortened: (§1)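 Isolates were identified by 16S rDNA sequencing. MIC was determined by CLSI-recommended two-fold broth dilution. For MBC, samples from 1–8 fold MIC were transferred to culture medium and subcultured for 24 h without antibiotic.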
# Moraxella catarrhalis [2] = assay: Bactericidal activity against erythromycin-susceptible Moraxella catarrhalis 13L332 pretreated followed by subculture in absence of compound measured after 24 hrs; procedure, shortened: as §1
# Streptococcus pneumoniae [3] = assay: Antibacterial activity against penicillin-susceptible Streptococcus pneumoniae PU 09 expressing mef gene assessed as reduction in microbial growth by CLSI based two-fold broth dilution method
# Streptococcus pyogenes [4] = assay: Selectivity ratio of MBC to MIC for Streptococcus pyogenes 12-207 expressing mef gene; procedure, shortened: as §1
# Staphylococcus aureus [5] = assay: Bactericidal activity against MLS-resistant Staphylococcus aureus PU 20 expressing constitutive ermC gene pretreated followed by subculture in absence of compound measured after 24 hrs
# Procedure, shortened: (§2)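 MBC assay. Following MIC determination by CLSI standard two-fold broth dilution, samples at 1–8 fold MIC were transferred to fresh culture medium. They were subcultured for 24 h without antibiotic. Isolates were identified by 16S rDNA sequencing. S. aureus ATCC 29213 was used as a control strain.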
# Streptococcus pyogenes [6] = assay: Bactericidal activity against MLS-resistant Streptococcus pyogenes 12-206 expressing constitutive ermA gene pretreated followed by subculture in absence of compound measured after 24 hrs; procedure, shortened: as §2
# Streptococcus pyogenes [7] = assay: Antibacterial activity against MLS-resistant Streptococcus pyogenes 01-968 expressing inducible ermB gene assessed as reduction in microbial growth by CLSI based two-fold broth dilution method
# Streptococcus pneumoniae [8] = assay: Selectivity ratio of MBC to MIC for Streptococcus pneumoniae 07P390 expressing constitutive ermB gene; procedure, shortened: as §1
# Staphylococcus aureus [9] = assay: Antibacterial activity against MLS-resistant Staphylococcus aureus PU 20 expressing constitutive ermC gene assessed as reduction in microbial growth by CLSI based two-fold broth dilution method
# Streptococcus pneumoniae [10] = assay: Bactericidal activity against penicillin-susceptible Streptococcus pneumoniae PU 09 expressing mef gene pretreated followed by subculture in absence of compound measured after 24 hrs; procedure, shortened: as §1
# Haemophilus influenzae [11] = assay: Antibacterial activity against azithromycin-susceptible Haemophilus influenzae ATCC 49247 assessed as reduction in microbial growth by CLSI based two-fold broth dilution method
# Haemophilus influenzae [12] = assay: Bactericidal activity against azithromycin-susceptible Haemophilus influenzae ATCC 49247 pretreated followed by subculture in absence of compound measured after 24 hrs; procedure, shortened: as §1
# Staphylococcus aureus [13] = assay: Bactericidal activity against MLS/methicillin-resistant Staphylococcus aureus PU 32 expressing inducible ermA gene pretreated followed by subculture in absence of compound measured after 24 hrs; procedure, shortened: as §2
# Haemophilus influenzae [14] = assay: Selectivity ratio of MBC to MIC for azithromycin-susceptible Haemophilus influenzae ATCC 49247; procedure, shortened: as §1
# Streptococcus pyogenes [15] = assay: Bactericidal activity against Streptococcus pyogenes 12-207 expressing mef gene pretreated followed by subculture in absence of compound measured after 24 hrs; procedure, shortened: as §1
# Streptococcus pneumoniae [16] = assay: Selectivity ratio of MBC to MIC for penicillin-susceptible Streptococcus pneumoniae PU 09 expressing mef gene; procedure, shortened: as §1
# Moraxella catarrhalis [17] = assay: Selectivity ratio of MBC to MIC for erythromycin-susceptible Moraxella catarrhalis 13L332; procedure, shortened: as §1
# Streptococcus pyogenes [18] = assay: Antibacterial activity against Streptococcus pyogenes 12-207 expressing mef gene assessed as reduction in microbial growth by CLSI based two-fold broth dilution method
# Streptococcus pneumoniae [19] = assay: Antibacterial activity against Streptococcus pneumoniae 07P390 expressing constitutive ermB gene assessed as reduction in microbial growth by CLSI based two-fold broth dilution method
# Streptococcus pyogenes [20] = assay: Selectivity ratio of MBC to MIC for MLS-resistant Streptococcus pyogenes 01-968 expressing inducible ermB gene
# Procedure, shortened: (§3)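 MBC/MIC ratio. MIC was measured by CLSI standard two-fold broth dilution. MBC was measured by transferring samples at 1–8 fold MIC to culture medium and subculturing for 24 h without antibiotic. Isolates were identified by 16S rDNA sequencing.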
# Staphylococcus aureus [21] = assay: Selectivity ratio of MBC to MIC for MLS/methicillin-resistant Staphylococcus aureus PU 32 expressing inducible ermA gene; procedure, shortened: as §3
# Streptococcus pyogenes [22] = assay: Selectivity ratio of MBC to MIC for MLS-resistant Streptococcus pyogenes 12-206 expressing constitutive ermA gene; procedure, shortened: as §3
# Streptococcus pyogenes [23] = assay: Antibacterial activity against MLS-resistant Streptococcus pyogenes 12-206 expressing constitutive ermA gene assessed as reduction in microbial growth by CLSI based two-fold broth dilution method
# Streptococcus pyogenes [24] = assay: Bactericidal activity against MLS-resistant Streptococcus pyogenes 01-968 expressing inducible ermB gene pretreated followed by subculture in absence of compound measured after 24 hrs; procedure, shortened: as §2
# Streptococcus pneumoniae [25] = assay: Bactericidal activity against erythromycin-susceptible Streptococcus pneumoniae ATCC49619 pretreated followed by subculture in absence of compound measured after 24 hrs; procedure, shortened: as §1
# Staphylococcus aureus [26] = assay: Antibacterial activity against MLS-resistant Staphylococcus aureus PU 32 expressing inducible ermA gene assessed as reduction in microbial growth by CLSI based two-fold broth dilution method
# Moraxella catarrhalis [27] = assay: Antibacterial activity against erythromycin-susceptible Moraxella catarrhalis 13L332 assessed as reduction in microbial growth by CLSI based two-fold broth dilution method
# Streptococcus pneumoniae [28] = assay: Antibacterial activity against erythromycin-susceptible Streptococcus pneumoniae ATCC49619 assessed as reduction in microbial growth by CLSI based two-fold broth dilution method
SMILES,MBC (Streptococcus pneumoniae [1]) [µg/mL],MBC (Moraxella catarrhalis [2]) [µg/mL],MIC (Streptococcus pneumoniae [3]) [µg/mL],Selectivity ratio (Streptococcus pyogenes [4]),MBC (Streptococcus pyogenes [6]) [µg/mL],MIC (Streptococcus pyogenes [7]) [ng/mL],Selectivity ratio (Streptococcus pneumoniae [8]),MIC (Staphylococcus aureus [9]) [µg/mL],MBC (Streptococcus pneumoniae [10]) [µg/mL],MIC (Haemophilus influenzae [11]) [µg/mL],MBC (Haemophilus influenzae [12]) [µg/mL],MBC (Staphylococcus aureus [13]) [µg/mL],Selectivity ratio (Haemophilus influenzae [14]),MBC (Streptococcus pyogenes [15]) [µg/mL],Selectivity ratio (Streptococcus pneumoniae [16]),Selectivity ratio (Moraxella catarrhalis [17]),MIC (Streptococcus pyogenes [18]) [µg/mL],MIC (Streptococcus pneumoniae [19]) [µg/mL],Selectivity ratio (Streptococcus pyogenes [20]),Selectivity ratio (Staphylococcus aureus [21]),further results
CC[C@H]1OC(=O)[C@@](C)(F)C(=O)[C@H](C)[C@@H](O[C@@H]2O[C@H](C)C[C@H](N(C)C)[C@H]2O)[C@](C)(OC)C[C@@H](C)/C(=N\OC/C=C/c2ccc3c(c2)c(=O)c(C(=O)NC)cn3CC)[C@H](C)[C@H]2OC(=O)O[C@@]21C,> 2,64,0.5,4,> 8,16,>8,128,0.5,128,256,> 16,2,1,1,8,0.25,0.25,>8,>8,MBC (Staphylococcus aureus [5]): > 256 µg/mL; Selectivity ratio (Streptococcus pyogenes [22]): >8; MIC (Streptococcus pyogenes [23]): 1 µg/mL; MBC (Streptococcus pyogenes [24]): > 0.125 µg/mL; MBC (Streptococcus pneumoniae [25]): ≤ 8 ng/mL; MIC (Staphylococcus aureus [26]): 2 µg/mL; MIC (Moraxella catarrhalis [27]): 8 µg/mL; MIC (Streptococcus pneumoniae [28]): ≤ 8 ng/mL
CC[C@H]1OC(=O)[C@@](C)(F)C(=O)[C@H](C)[C@@H](O[C@@H]2O[C@H](C)C[C@H](N(C)C)[C@H]2O)[C@](C)(OC)C[C@@H](C)/C(=N\OCC#Cc2ccc3c(c2)c(=O)c(C(N)=O)cn3C2CC2)[C@H](C)[C@H]2OC(=O)O[C@@]21C,> 2,> 32,0.25,8,> 8,≤ 2,>8,128,0.5,32,128,8,4,2,2,>8,0.25,0.25,>8,8,MBC (Staphylococcus aureus [5]): > 256 µg/mL; Selectivity ratio (Streptococcus pyogenes [22]): >8; MIC (Streptococcus pyogenes [23]): 1 µg/mL; MBC (Streptococcus pyogenes [24]): > 0.016 µg/mL; MBC (Streptococcus pneumoniae [25]): ≤ 8 ng/mL; MIC (Staphylococcus aureus [26]): 1 µg/mL; MIC (Moraxella catarrhalis [27]): 4 µg/mL; MIC (Streptococcus pneumoniae [28]): ≤ 8 ng/mL
CC[C@H]1OC(=O)[C@@](C)(F)C(=O)[C@H](C)[C@@H](O[C@@H]2O[C@H](C)C[C@H](N(C)C)[C@H]2O)[C@](C)(OC/C=C/c2ccc3c(c2)c(=O)c(C(N)=O)cn3CC)C[C@@H](C)/C(=N\OC)[C@H](C)[C@H]2OC(=O)O[C@@]21C,> 0.062,> 4,0.25,4,> 0.016,≤ 2,>8,> 256,0.25,64,128,> 2,2,0.25,1,>8,0.062,≤ 0.008,>=4,>8,Selectivity ratio (Streptococcus pyogenes [22]): >8; MIC (Streptococcus pyogenes [23]): ≤ 0.002 µg/mL; MBC (Streptococcus pyogenes [24]): 0.008 µg/mL; MBC (Streptococcus pneumoniae [25]): ≤ 8 ng/mL; MIC (Staphylococcus aureus [26]): 0.25 µg/mL; MIC (Moraxella catarrhalis [27]): 0.5 µg/mL; MIC (Streptococcus pneumoniae [28]): ≤ 8 ng/mL
CC[C@H]1OC(=O)[C@@](C)(F)C(=O)[C@H](C)[C@@H](O[C@@H]2O[C@H](C)C[C@H](N(C)C)[C@H]2O)[C@](C)(OC)C[C@@H](C)/C(=N\OCC#Cc2ccc3c(c2)c(=O)c(C(=O)NC)cn3C2CC2)[C@H](C)[C@H]2OC(=O)O[C@@]21C,> 2,> 32,0.5,4,> 4,≤ 2,>8,128,0.5,64,256,> 8,4,1,1,>8,0.25,0.25,>8,>8,MBC (Staphylococcus aureus [5]): > 256 µg/mL; Selectivity ratio (Streptococcus pyogenes [22]): >8; MIC (Streptococcus pyogenes [23]): 0.5 µg/mL; MBC (Streptococcus pyogenes [24]): > 0.016 µg/mL; MBC (Streptococcus pneumoniae [25]): ≤ 8 ng/mL; MIC (Staphylococcus aureus [26]): 1 µg/mL; MIC (Moraxella catarrhalis [27]): 4 µg/mL; MIC (Streptococcus pneumoniae [28]): ≤ 8 ng/mL
CC[C@H]1OC(=O)[C@@](C)(F)C(=O)[C@H](C)[C@@H](O[C@@H]2O[C@H](C)C[C@H](N(C)C)[C@H]2O)[C@](C)(OC/C=C/c2ccc3c(c2)c(=O)c(C(=O)NC)cn3C2CC2)C[C@@H](C)/C(=N\OC)[C@H](C)[C@H]2OC(=O)O[C@@]21C,> 0.062,> 8,0.25,4,> 0.25,≤ 2,>8,256,0.5,32,32,> 8,1,0.5,2,>8,0.125,≤ 0.008,>8,>8,MBC (Staphylococcus aureus [5]): > 256 µg/mL; Selectivity ratio (Streptococcus pyogenes [22]): >8; MIC (Streptococcus pyogenes [23]): 0.031 µg/mL; MBC (Streptococcus pyogenes [24]): > 0.016 µg/mL; MBC (Streptococcus pneumoniae [25]): ≤ 8 ng/mL; MIC (Staphylococcus aureus [26]): 1 µg/mL; MIC (Moraxella catarrhalis [27]): 1 µg/mL; MIC (Streptococcus pneumoniae [28]): ≤ 8 ng/mL
